According to BindingDB's records for doi:10.1021/jm960074e (National Cancer Institute-Bethesda, 1996):
pIC50: −log10 of the molar value.

target: Integrase (Human immunodeficiency virus 1, UniProt Q7ZJM1); experiment: Inhibitory activity against HIV-1 integrase
Summary of the method: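 Purified recombinant wild-type HIV-1 integrase, 200 nM final, preincubated with inhibitor for 30 min at 30 °C. Buffer: 25 mM MOPS pH 7.2, 7.5 mM MnCl2, 50 mM NaCl, 10% DMSO, 10% glycerol, BSA, DTT, 2-mercaptoethanol. Then 20 nM 5'-32P-labeled 21mer U5 duplex added for 60 min. Products run on denaturing 20% polyacrylamide gel and quantified by phosphorimager.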

Chain of Integrase (Q7ZJM1 whole entry): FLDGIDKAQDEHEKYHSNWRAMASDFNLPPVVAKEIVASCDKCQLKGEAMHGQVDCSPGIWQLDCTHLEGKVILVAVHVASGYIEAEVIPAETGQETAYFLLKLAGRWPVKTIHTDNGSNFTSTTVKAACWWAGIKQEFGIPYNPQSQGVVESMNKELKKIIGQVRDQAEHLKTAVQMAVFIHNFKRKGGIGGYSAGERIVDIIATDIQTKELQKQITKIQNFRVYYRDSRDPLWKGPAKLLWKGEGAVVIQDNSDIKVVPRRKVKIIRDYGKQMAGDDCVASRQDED

Structure (SMILES)	pIC50
O=C1C(=O)c2ccccc2C(=O)C1=C(c1ccc(Cl)cc1)c1c(O)c(O)c2ccccc2c1O [2-[4-chlorophenyl(3-hydroxy-1,4-dioxo-1,4-dihydro-2-naphthalenyl)methyl]-3-hydroxy-1,4-dihydro-1,4-naphthalenedione]	< 4.00
CC(=O)c1cccc(NC(=O)C(=O)c2c(O)c3ccccc3oc2=O)c1 [N-(3-Acetyl-phenyl)-2-(4-hydroxy-2-oxo-2H-chromen-3-yl)-2-oxo-acetamide]	< 4.00
CC(=C1C(=O)C(=O)c2ccccc2C1=O)c1c(O)c(O)c2ccccc2c1O [2-hydroxy-3-[1-(3-hydroxy-1,4-dioxo-1,4-dihydro-2-naphthalenyl)ethyl]-1,4-dihydro-1,4-naphthalenedione]	< 4.00
CCOc1ccc(C(=C2C(=O)C(=O)c3ccccc3C2=O)c2c(O)c(O)c3ccccc3c2O)cc1OC [2-[4-ethoxy-3-methoxyphenyl(3-hydroxy-1,4-dioxo-1,4-dihydro-2-naphthalenyl)methyl]-3-hydroxy-1,4-dihydro-1,4-naphthalenedione]	4.00
O=C1Oc2ccccc2C(O)C1Cc1c(O)c2ccccc2oc1=O (stereo not given) [NSC-41834]	< 4.00
Cc1ccc(S(=O)(=O)NN=C(CCN2CCCC2)CC(c2ccccc2)c2c(O)c3ccccc3oc2=O)cc1 (stereo not given) [NSC-647410]	< 4.00

The remaining lines, values ahead:

pIC50	Structure (SMILES)
< 4.00	COc1cc(C(=C2C(=O)C(=O)c3ccccc3C2=O)c2c(O)c(O)c3ccccc3c2O)cc(OC)c1OC [NSC-117278]
< 4.00	O=C1C(=O)C(Sc2ccccc2)C(=O)c2ccccc21 (stereo not given) [NSC-108029]
< 4.00	CN(C)c1ccc(C(=C2C(=O)C(=O)c3ccccc3C2=O)c2c(O)c(O)c3ccccc3c2O)cc1 [NSC-92203]
< 4.00	O=C(c1cccc([N+](=O)[O-])c1)c1c(O)c2ccccc2oc1=O [NSC-133800]
